Compound activity as filed in PubChem BioAssay.
Only some compounds are listed: those with a hit (about 2.4% of all), similar ones and a draw of the others.
Neddylation inh: blocks human cullin neddylation; P61081+Q13564; TR-FRET cullin neddylation, biochemical; inhibition, % at 25 µM; 360,000 compounds, 0.58% hits; AID 651699; in the data active = inhibition above about 36%
Rpn11 inh: blocks the human proteasome subunit Rpn11; O00487; human 26S proteasome, Ub4-pepOG fluorescence polarization; 20S core pre-blocked with epoxomicin; inhibition, % at 20 µM; 360,000 compounds, 0.59% hits;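 active = inhibition at 20 µM, scaled to each plate's controls, above about 33%, limit read from the data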
CSN inh: inhibitors of human CSN-mediated cullin deneddylation; Purified CSN, SCF-Nedd8-OG deneddylation, fluorescence polarization; 360,000 compounds, 0.38% hits; AID 651999; inhibition, % at 12.5 µM;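 active = pattern-corrected inhibition above about 35%, with an unprinted fluorescence ratio check between 0.5 and 1.5, limit read from the data, passing the limit was not always enough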;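 note: 0% = enzyme with substrate and 100% = substrate without enzyme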
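Test system: Human Csn5 produced in HEK293T cells | Compound: 12.5 µM single point | Times: 90 min, room temperature | Signal: Fluorescence polarization readout | Read-out basis: % inhibition of substrate cleavage by Csn5 | Controls: no-enzyme wells high, enzyme-with-substrate wells low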
PREPL inh: human PREPL enzyme inhibition. Q4J6C6. recombinant PREPL, fluorescence polarization activity-based probe. inhibition, % at 5.96 µM. 320,000 compounds, 0.68% hits; in the data active = inhibition above about 43%;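 note: 0% = enzyme with DMSO and 100% = wells lacking enzyme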
Tb MetRS inh: blocks T. brucei methionyl-tRNA synthetase activity; purified T. brucei MetRS, ATP depletion, Kinase-Glo luminescence; inhibition, % at 11.9 µM; 360,000 compounds, 0.4% hits;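 active = inhibition above a per-plate cutoff of the control wells' mean inhibition plus 3 SD, cut at about 5.5% in these data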;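 note: 0% = DMSO wells median and 100% = median of wells with control inhibitor compound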
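System: purified T. brucei MetRS enzyme / Detection: Kinase-Glo luciferase luminescence reporting remaining unconsumed ATP / Medium: HEPES buffer with MgCl2, KCl, DTT, spermine, BSA, pyrophosphatase / Replication: singlicate, one well per compound / Evaluation: percent inhibition relative to median high and low control wells / Schedule: 2 h aminoacylation at 25 °C after 15 min preincubation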
HNF4A DNA FP: change in binding of human HNF4 alpha to DNA. 360,000 compounds, 0.3% hits. AID 1224865. activity change, % at 10 µM. P41235. HNF4a-FITC DNA binding, fluorescence polarization, 1 h; in the data active = activity change above about 30%, passing the limit was not always enough
Target sequence (P41235 whole entry, looked up): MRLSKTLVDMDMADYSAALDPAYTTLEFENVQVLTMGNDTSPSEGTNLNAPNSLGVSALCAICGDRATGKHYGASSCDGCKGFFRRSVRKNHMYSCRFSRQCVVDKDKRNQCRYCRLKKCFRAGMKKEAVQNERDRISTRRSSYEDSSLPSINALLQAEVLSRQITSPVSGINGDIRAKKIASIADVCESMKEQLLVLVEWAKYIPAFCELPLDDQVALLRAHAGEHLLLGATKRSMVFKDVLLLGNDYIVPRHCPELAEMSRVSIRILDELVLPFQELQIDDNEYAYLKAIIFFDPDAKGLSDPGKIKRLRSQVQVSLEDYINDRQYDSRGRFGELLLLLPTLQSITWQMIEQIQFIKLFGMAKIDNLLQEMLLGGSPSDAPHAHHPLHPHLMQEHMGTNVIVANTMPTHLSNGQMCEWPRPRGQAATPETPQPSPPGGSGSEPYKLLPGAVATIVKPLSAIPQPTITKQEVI
TbMetRS confirm: confirmation of Trypanosoma brucei MetRS inhibitors. shares compounds with Tb MetRS inh. T. brucei MetRS enzyme, luminescence (ATP depletion). inhibition, % at 11.9 µM. 1,400 compounds, 93% hits. AID 624412; in the data active = inhibition above about 7%
Jurkat tox: Jurkat T cell cytotoxicity for MetRS hits. 1,400 compounds, 12% hits. Jurkat cells viability, ATP luminescence. AID 624413. shares compounds with Tb MetRS inh. inhibition, % at 8.3 µM; in the data active = inhibition above about 15%;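 note: 0% = vehicle and 100% = reference inhibitor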
Tb MetRS inh FP: T. brucei MetRS inhibition, orthogonal assay. shares compounds with Tb MetRS inh. purified T. brucei MetRS, fluorescence polarization. inhibition, % at 11.9 µM. 1,400 compounds, 44% hits; in the data active = inhibition above about 17%;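 note: 0% = vehicle wells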
Starred values were filed as active, the others as inactive.

What do the screens show for `Clc1ccc2nc(SCc3nnc(-c4ccccc4)o3)[nH]c2c1`?
Neddylation inh: 5; Rpn11 inh: 4; CSN inh: 3; PREPL inh: -11; Tb MetRS inh: 7.5*; HNF4A DNA FP: 3; TbMetRS confirm: 17*; Jurkat tox: 6; Tb MetRS inh FP: 7

What do the screens show for `S=C(N/N=C/c1cccc2ccccc12)Nc1cccc(Cl)c1`?
Neddylation inh: 13; Rpn11 inh: 1; CSN inh: 0; PREPL inh: 13; Tb MetRS inh: 5.8*; HNF4A DNA FP: -2; TbMetRS confirm: 0; Jurkat tox: 5; Tb MetRS inh FP: 3

How did O=C(c1ccc([N+](=O)[O-])cc1Cl)N1CCN(Cc2ccccc2)CC1 do in these assays?
Neddylation inh: -8; Rpn11 inh: -9; CSN inh: -1; Tb MetRS inh: 0; HNF4A DNA FP: -4

How did COC(=O)c1ccc(CSc2nnc(Nc3ccc(C)cc3)s2)o1 do in these assays?
Neddylation inh: -6; Rpn11 inh: -2; CSN inh: -2; PREPL inh: 13; Tb MetRS inh: 7.5*; HNF4A DNA FP: -1; TbMetRS confirm: 14*; Jurkat tox: 1; Tb MetRS inh FP: 8

How did O=C(Nn1c(-c2ccc(Br)cc2)nc2ccccc2c1=O)c1ccc([N+](=O)[O-])cc1 do in these assays?
Neddylation inh: -30; Rpn11 inh: 3; CSN inh: 4; PREPL inh: -13; Tb MetRS inh: 8.7*; HNF4A DNA FP: 4; TbMetRS confirm: 18*; Jurkat tox: 6; Tb MetRS inh FP: 4

What do the screens show for `CCCCNc1nc2ccccc2[nH]1`?
Neddylation inh: 9; Rpn11 inh: 2; CSN inh: -5; PREPL inh: -12; Tb MetRS inh: 8.0*; HNF4A DNA FP: -1; TbMetRS confirm: 14*; Jurkat tox: 2; Tb MetRS inh FP: 6

Results for Cc1noc(C)c1C(=O)N(CC(=O)Nc1ccccc1Br)Cc1ccco1 ?
Neddylation inh: -10; Rpn11 inh: 5; CSN inh: 4; PREPL inh: 4; Tb MetRS inh: 0; HNF4A DNA FP: 0

Results for Nc1nc(SCc2ccccc2Cl)c2ncn(C3OC(CO)C(O)C3O)c2n1 (stereo unspecified) ?
Neddylation inh: 8; Rpn11 inh: -8; CSN inh: 1; Tb MetRS inh: 0; HNF4A DNA FP: 3

Results for CCOc1ccc(S(=O)(=O)c2c[nH]c3ccccc3c2=O)cc1 ?
Neddylation inh: -54; Rpn11 inh: -3; CSN inh: 0; PREPL inh: 1; Tb MetRS inh: 13*; HNF4A DNA FP: 1; TbMetRS confirm: 24*; Jurkat tox: 1; Tb MetRS inh FP: 6

How did OC1(c2cccc(C(F)(F)F)c2)CCN(c2ncnc3c2[nH]c2ccc(F)cc23)CC1 do in these assays?
Neddylation inh: 35; Rpn11 inh: 8; CSN inh: 0; Tb MetRS inh: 12*; HNF4A DNA FP: 1; TbMetRS confirm: 24*; Jurkat tox: 34*; Tb MetRS inh FP: 13

What do the screens show for `CN1CCCC(n2nc(Cc3ccc(Cl)cc3)c3ccccc3c2=O)CC1` (stereo unspecified)?
Neddylation inh: -2; Rpn11 inh: -6; CSN inh: -2; PREPL inh: 8; Tb MetRS inh: -1; HNF4A DNA FP: 2

How did Cc1ccc([C@H]2C[C@@H](n3cc(-c4ccc(F)cc4)nn3)[C@H](O)CN2C(=O)C2CCCCC2)cc1 do in these assays?
Neddylation inh: -1; Rpn11 inh: 10; CSN inh: 7; Tb MetRS inh: -1; HNF4A DNA FP: 6

What do the screens show for `O=c1[nH]cc(S(=O)(=O)N2CCN(c3cccc(Cl)c3)CC2)c(=O)[nH]1`?
Neddylation inh: 10; Rpn11 inh: 3; CSN inh: 2; PREPL inh: -2; Tb MetRS inh: 0; HNF4A DNA FP: -2

Results for O=C(CCCSc1nc2ccccc2[nH]1)NCc1ccc(Cl)cc1 ?
Neddylation inh: 5; Rpn11 inh: -4; CSN inh: -3; PREPL inh: -2; Tb MetRS inh: 43*; HNF4A DNA FP: 1; TbMetRS confirm: 68*; Jurkat tox: -5; Tb MetRS inh FP: 30*

How did COc1ccc(CNC(=O)CSc2nnc3c(n2)[nH]c2ccc(C)cc23)cc1 do in these assays?
Neddylation inh: -1; Rpn11 inh: 0; CSN inh: 5; PREPL inh: -4; Tb MetRS inh: 33*; HNF4A DNA FP: -18; TbMetRS confirm: 82*; Jurkat tox: 0; Tb MetRS inh FP: 55*

How did COc1ccc(OC)c(NC(=S)N2CCN(c3ccccn3)CC2)c1 do in these assays?
Neddylation inh: 2; Rpn11 inh: 0; CSN inh: -4; PREPL inh: 6; Tb MetRS inh: 0; HNF4A DNA FP: -2

Results for NS(=O)(=O)c1ccc(NC(=O)Nc2ccc(S(N)(=O)=O)cc2)cc1 ?
Neddylation inh: -7; Rpn11 inh: -8; CSN inh: -3; PREPL inh: -3; Tb MetRS inh: 0; HNF4A DNA FP: -2

What do the screens show for `CCCCNC(=O)CN(Cc1ccco1)S(=O)(=O)c1ccc(C(C)=O)cc1`?
Neddylation inh: 14; Rpn11 inh: 4; CSN inh: -1; PREPL inh: 8; Tb MetRS inh: 0; HNF4A DNA FP: 1

How did C#CCOCCOCCOCCNc1nc(N2CCN(C(=O)CCCCCCCCCCNC(=O)[C@@H](CCSC)n3cc(CCO)nn3)CC2)nc(N2CCN(C(=O)CCCCCCCCCCNC(=O)[C@H](CCC(=O)O)n3cc(CCCCCN)nn3)CC2)n1 do in these assays?
Neddylation inh: -19; Rpn11 inh: 1; CSN inh: -3; PREPL inh: 3; Tb MetRS inh: 0; HNF4A DNA FP: 5

Results for CCn1c(N2CCN(CC(=O)c3c[nH]c4ccccc34)CC2)nc2c1c(=O)[nH]c(=O)n2C ?
Neddylation inh: 0; Rpn11 inh: 5; CSN inh: 3; PREPL inh: 21; Tb MetRS inh: 7.8*; HNF4A DNA FP: 8; TbMetRS confirm: 19*; Jurkat tox: 0; Tb MetRS inh FP: 5

Results for O=c1c2cc(Cl)ccc2[nH]c(=S)n1Cc1ccccn1 ?
Neddylation inh: -34; Rpn11 inh: -13; CSN inh: -7; PREPL inh: -2; Tb MetRS inh: 6.8*; HNF4A DNA FP: 0; TbMetRS confirm: 16*; Jurkat tox: 6; Tb MetRS inh FP: 3
